Measurements taken from PubChem BioAssay.
Activity calls are given as the source filed them. Cut-off read from the data, not from the text of the source, unless noted: active = inhibition above about 31%; inactive = the rest.

Columns and labels:
[1] = HUVEC growth inhibition – cell-based, human, primary screen (AID 575;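 active = viability at or below 30% in both replicate assays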;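 note: 100% = median of untreated cell wells with 0.1% DMSO on each plate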); settings: HUVEC proliferation, CellTiter-Glo luminescence, 72 h; at 10 µM; stronger effect = lower value
Method in brief: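 Test system – primary HUVEC, no more than 12 passages · Dosing – one dose, 10 µM final, 0.1% DMSO · Times – 72 h treatment at 37 °C · Measured by – ATP-based CellTiter-Glo luminescent read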

[2] = H69AR cell proliferation blockers – human, duplicate replicates, primary screen (AID 580;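 active = viability at or under a set limit in both replicates, limit being median viability minus 3 SD, cut at about 48% in these data, passing the limit was not always enough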;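 note: 100% = mean luminescence of untreated wells and 0% = no signal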); settings: H69AR lung tumor cells viability, ATP luminescence, 72 h; at 10 µM; stronger effect = lower value
[3] = MRP1 drug-resistance reversers in H69AR cells – cell-based, doxorubicin co-treatment, pilot screen (AID 601;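 active = viability loss from added drug above about 55%, and viability with drug at most 40%, in both replicates, limit read from the data, passing the limit was not always enough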); settings: CellTiter-Glo, 72 h, at 10 µM; for differential viability (reversal): stronger effect = higher value
[4] = yeast transport mutant growth inhibition pilot in 384-well plates, post-Golgi transport modulator project (AID 636); settings: absorbance 615 nm, about 18 h, stronger effect = higher value
[5] = growth suppression of yeast trafficking mutant, preliminary HTS, modulators of trafficking downstream of Golgi apparatus project, 1536-format plate, OD 615 nm (AID 637; in the data active = inhibition above about 30%); settings: yeast transport mutant growth, absorbance 615 nm, 18 h; stronger effect = higher value
[6] = H69AR cells + 2 uM doxorubicin, measured here: viability with 2 uM doxorubicin, stronger effect = lower value
[7] = H69AR cells, compound alone cytotoxicity

## CCOCCCNC(=O)C1CCN(S(=O)(=O)c2c(C)noc2/C=C\c2ccc(OC)cc2)CC1
[1]
  viability: 99.5% (inactive)
[2]
  viability: 101% (inactive)
[3]; H69AR cells + 2 uM doxorubicin
  differential viability (reversal): -0.205% (inactive)
[3]; [6]
  viability: 101%
[3]; [7]
  viability: 101%
[4]
  inhibition: 4.13% (inactive)
[5]
  inhibition: -3.65% (inactive)

## CC(=O)CC(=O)Nc1ccccc1NC(C)=O
[1]
  viability: 105% (inactive)
[2]
  viability: 101% (inactive)
[3]; H69AR cells + 2 uM doxorubicin
  differential viability (reversal): 8.12% (inactive)
[3]; [6]
  viability: 93.2%
[3]; [7]
  viability: 101%
[4]
  inhibition: -2.86% (inactive)
[5]
  inhibition: 1.43% (inactive)

## Cn1c(=O)[nH]c(=O)c2c1nc(N1CCNCC1)n2Cc1cccc2ccccc12
[1]
  viability: 85.5% (inactive)
[2]
  viability: 88.8% (inactive)
[3]; H69AR cells + 2 uM doxorubicin
  differential viability (reversal): 2.38% (inactive)
[3]; [6]
  viability: 86.4%
[3]; [7]
  viability: 88.8%
[4]
  inhibition: -1.56% (inactive)
[5]
  inhibition: 4.76% (inactive)

## c1ccc2c3nnc4n(c-3nc2c1)CCCS4
[1]
  viability: 94% (inactive)
[2]
  viability: 104% (inactive)
[3]; H69AR cells + 2 uM doxorubicin
  differential viability (reversal): 11.4% (inactive)
[3]; [6]
  viability: 92.7%
[3]; [7]
  viability: 104%
[4]
  inhibition: -1.32% (inactive)
[5]
  inhibition: 4.6% (inactive)

## Cc1ccc(SCCC(=O)N(C)C)cc1
[1]
  viability: 105% (inactive)
[2]
  viability: 103% (inactive)
[3]; H69AR cells + 2 uM doxorubicin
  differential viability (reversal): 18.3% (inactive)
[3]; [6]
  viability: 84.6%
[3]; [7]
  viability: 103%
[4]
  inhibition: -2.89% (inactive)
[5]
  inhibition: 0% (inactive)

## Cc1noc(C)c1C(=O)Nc1sc(C)c(C)c1C#N
[1]
  viability: 105% (inactive)
[2]
  viability: 95.5% (inactive)
[3]; H69AR cells + 2 uM doxorubicin
  differential viability (reversal): 20.3% (inactive)
[3]; [6]
  viability: 75.2%
[3]; [7]
  viability: 95.5%
[4]
  inhibition: -1.97% (inactive)
[5]
  inhibition: 2.86% (inactive)

## O=C(O)c1ccccc1S
[1]
  viability: 84.4% (inactive)
[2]
  viability: 74.7% (inactive)
[3]; H69AR cells + 2 uM doxorubicin
  differential viability (reversal): 6.9% (inactive)
[3]; [6]
  viability: 67.8%
[3]; [7]
  viability: 74.7%
[4]
  inhibition: -2.34% (inactive)
[5]
  inhibition: 3.5% (inactive)

## Cn1c(=O)c(=O)n(C)c2cc(S(=O)(=O)Nc3ccc4c(c3)OCCO4)ccc21
[1]
  viability: 99.5% (inactive)
[2]
  viability: 94.9% (inactive)
[3]; H69AR cells + 2 uM doxorubicin
  differential viability (reversal): 6.65% (inactive)
[3]; [6]
  viability: 88.2%
[3]; [7]
  viability: 94.9%
[4]
  inhibition: -0.67% (inactive)
[5]
  inhibition: 8.41% (inactive)

## COc1ccccc1NC(=O)N1CCN(c2ccccc2F)CC1
[1]
  viability: 108% (inactive)
[2]
  viability: 93.8% (inactive)
[3]; H69AR cells + 2 uM doxorubicin
  differential viability (reversal): 19.5% (inactive)
[3]; [6]
  viability: 74.3%
[3]; [7]
  viability: 93.8%
[4]
  inhibition: -5.87% (inactive)
[5]
  inhibition: 1.11% (inactive)

## Cc1nc(C)c(C(=O)OCC(=O)N2CCN(c3ccccc3)CC2)s1
[1]
  viability: 108% (inactive)
[2]
  viability: 95.8% (inactive)
[3]; H69AR cells + 2 uM doxorubicin
  differential viability (reversal): 7.64% (inactive)
[3]; [6]
  viability: 88.1%
[3]; [7]
  viability: 95.8%
[4]
  inhibition: -4.55% (inactive)
[5]
  inhibition: 4.29% (inactive)

## CCCC(CCC)n1[nH]c(=O)c2c(C)cc(C)nc21
[1]
  viability: 108% (inactive)
[2]
  viability: 104% (inactive)
[3]; H69AR cells + 2 uM doxorubicin
  differential viability (reversal): 1.53% (inactive)
[3]; [6]
  viability: 103%
[3]; [7]
  viability: 104%
[4]
  inhibition: 0.26% (inactive)
[5]
  inhibition: -3.17% (inactive)

## O=C(NCC(=O)N(CCc1ccccc1)C(C(=O)NC1CCCC1)c1cccnc1)c1ccco1 (stereo not drawn)
[1]
  viability: 96.9% (inactive)
[2]
  viability: 99.8% (inactive)
[3]; H69AR cells + 2 uM doxorubicin
  differential viability (reversal): -1.49% (inactive)
[3]; [6]
  viability: 101%
[3]; [7]
  viability: 99.8%
[4]
  inhibition: -2.24% (inactive)
[5]
  inhibition: -6.98% (inactive)

## C=CCn1c(Br)nc2c1c(=O)[nH]c(=O)n2C
[1]
  viability: 97.7% (inactive)
[2]
  viability: 85.1% (inactive)
[3]; H69AR cells + 2 uM doxorubicin
  differential viability (reversal): 6.37% (inactive)
[3]; [6]
  viability: 78.7%
[3]; [7]
  viability: 85.1%
[4]
  inhibition: -6.93% (inactive)
[5]
  inhibition: 3.33% (inactive)

## CC12C(=O)N(CCC(=O)O)C(=O)C1C1C=CC2C1 (stereo not drawn)
[1]
  viability: 107% (inactive)
[2]
  viability: 89.6% (inactive)
[3]; H69AR cells + 2 uM doxorubicin
  differential viability (reversal): -1.44% (inactive)
[3]; [6]
  viability: 91%
[3]; [7]
  viability: 89.6%
[4]
  inhibition: -2.37% (inactive)
[5]
  inhibition: 2.86% (inactive)

## O=C(CSc1nc2ccc(Cl)cc2[nH]1)NCc1ccco1
[1]
  viability: 74.2% (inactive)
[2]
  viability: 65.4% (inactive)
[3]; H69AR cells + 2 uM doxorubicin
  differential viability (reversal): -4.26% (inactive)
[3]; [6]
  viability: 69.6%
[3]; [7]
  viability: 65.4%
[4]
  inhibition: 0.65% (inactive)
[5]
  inhibition: 13.3% (inactive)

## CCOC(=O)C1CCCN(c2nc3ccccc3nc2C(C#N)C(=O)NCc2ccccc2)C1 (stereo not drawn)
[1]
  viability: 80.6% (inactive)
[2]
  viability: 86.2% (inactive)
[3]; H69AR cells + 2 uM doxorubicin
  differential viability (reversal): 0.385% (inactive)
[3]; [6]
  viability: 85.8%
[3]; [7]
  viability: 86.2%
[4]
  inhibition: -3.95% (inactive)
[5]
  inhibition: -1.27% (inactive)

## COCC(=O)NC(c1ccccc1)c1ccccc1
[1]
  viability: 86.1% (inactive)
[2]
  viability: 89.5% (inactive)
[3]; H69AR cells + 2 uM doxorubicin
  differential viability (reversal): 12.2% (inactive)
[3]; [6]
  viability: 77.3%
[3]; [7]
  viability: 89.5%
[4]
  inhibition: -5.84% (inactive)
[5]
  inhibition: 3.81% (inactive)

## COc1ccc(S(=O)(=O)N2CCN(Cc3ccc(Cl)cc3)CC2)cc1
[1]
  viability: 90.7% (inactive)
[2]
  viability: 97% (inactive)
[3]; H69AR cells + 2 uM doxorubicin
  differential viability (reversal): 6.67% (inactive)
[3]; [6]
  viability: 90.3%
[3]; [7]
  viability: 97%
[4]
  inhibition: -0.4% (inactive)
[5]
  inhibition: -3.81% (inactive)

## CCC(C)(C)n1nnnc1C(c1ccccc1OC)N1CCSCC1 (stereo not drawn)
[1]
  viability: 99.6% (inactive)
[2]
  viability: 90% (inactive)
[3]; H69AR cells + 2 uM doxorubicin
  differential viability (reversal): 7.71% (inactive)
[3]; [6]
  viability: 82.3%
[3]; [7]
  viability: 90%
[4]
  inhibition: -0.78% (inactive)
[5]
  inhibition: -4.76% (inactive)
